Assay outcomes as filed in PubChem.
CHRM5 PAM: potentiates acetylcholine response at human M5 receptor. P08912. CHO-K1 hM5, Fluo-8 calcium, ACh EC20 PAM; 0% = ACh EC20, 100% = ACh EC100. activation, % at 3 µM. actives 0.3% (n = 360,000). AID 624038;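 active means activation above the run cutoff, the mean activation of all test compounds plus 3 SD, cut at about 18% in these data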
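System: CHO-K1 cell line with stable human muscarinic M5 receptor expression | Also added: EC20 acetylcholine as agonist stimulus | Compound: One concentration, 3 µM final (nominal) | Timing: Fluo-8 loading 80 min at 37 °C plus 30 min room temperature | Measured by: Fluo-8 calcium dye fluorescence, kinetic read | Read-out basis: % activation, ACh-normalized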
CHRM5 antagonist: antagonists of human muscarinic M5 receptor (CHRM5); P08912; CHO-hM5 cells, Fluo-8 calcium fluorescence, ACh EC80; inhibition, % at 3 µM; actives 0.59% (n = 360,000);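 active means inhibition above a per-plate cutoff, the mean of that plate's test compounds plus 3 SD, cut at about 27% in these data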
CHRM4 antagonist: CHRM4 antagonism in calcium assay; P08173; CHO-hM4 cells, ACh EC80, Fluo-8 calcium fluorescence; inhibition, % at 3 µM; actives 0.73% (n = 360,000);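 active means inhibition above its plate's cutoff, the mean inhibition of sample wells plus 3 SD, cut at about 27% in these data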
Target sequence (P08173 whole entry, looked up): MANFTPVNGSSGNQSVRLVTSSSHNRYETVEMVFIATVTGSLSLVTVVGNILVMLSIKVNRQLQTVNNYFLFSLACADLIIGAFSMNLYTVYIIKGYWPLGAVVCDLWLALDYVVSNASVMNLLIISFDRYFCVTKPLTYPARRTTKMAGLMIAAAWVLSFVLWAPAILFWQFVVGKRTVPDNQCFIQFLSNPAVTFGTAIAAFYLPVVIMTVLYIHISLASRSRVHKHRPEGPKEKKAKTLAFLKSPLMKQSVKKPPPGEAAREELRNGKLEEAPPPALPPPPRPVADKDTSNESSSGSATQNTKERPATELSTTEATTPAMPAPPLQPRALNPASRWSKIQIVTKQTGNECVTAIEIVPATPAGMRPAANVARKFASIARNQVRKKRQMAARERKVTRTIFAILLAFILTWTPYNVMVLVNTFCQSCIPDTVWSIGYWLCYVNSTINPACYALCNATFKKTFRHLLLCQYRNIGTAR
CHRM5 agonist: agonists of human muscarinic M5 receptor (CHRM5); activation, % at 3 µM; actives 0.19% (n = 360,000); CHO-K1 hM5 cells, Fluo-8 calcium fluorescence; 0% DMSO wells, 100% maximal acetylcholine response; P08912;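 active means activation above the run's mean over test compounds plus 3 SD, cut at about 23% in these data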;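 further: signal is peak over basal fluorescence ratio across the kinetic read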
M4 ag: agonists of human muscarinic M4 receptor (CHRM4); P08173; CHO-K1 hM4/Gqi5, Fluo-8 calcium fluorescence; vehicle 0%, full acetylcholine response 100%; activation, % at 3 µM; actives 0.14% (n = 360,000); AID 624127;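 active means activation above the run mean over all test wells plus 3 SD, cut at about 32% in these data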;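 further: peak over basal fluorescence ratio per well then scaled between controls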
CHRM4 PAM: potentiates acetylcholine response at human M4 receptor | P08173 | CHO-K1 hM4/Gqi5, Fluo-8 calcium fluorescence, ACh EC20; 0% = ACh EC20, 100% = maximal ACh | activation, % at 3 µM | actives 0.4% (n = 360,000);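 active means activation above its plate's cutoff, the mean activation of sample wells plus 3 SD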
Hits are given with their value; 0 = inactive. Hits are enriched below; roughly 1.8% of the tested compounds scored in any of these assays.

SMILES	CHRM5 PAM	CHRM5 antagonist	CHRM4 antagonist	CHRM5 agonist	M4 ag	CHRM4 PAM
Cc1ccc(S(=O)(=O)n2c([N+](=O)[O-])cnc2C)c(C)c1C	0	0	0	0	0	0
O=c1[nH]c(C2CCN(S(=O)(=O)c3ccccc3)CC2)nc2c1nnn2Cc1ccccc1	0	0	67.0	0	0	0
COc1ccc(CN2CCN(C(=O)CC(C)C)CC2)cc1OC	0	0	0	0	0	0
Cn1nnnc1SCCNCc1ccccc1OCc1ccc(Cl)cc1	0	0	26.8	0	0	0
COC(=O)/C(=C\C(=O)c1ccccc1)Nc1ccc(OC)cc1	27	30	0	0	0	0
CC(C)(C)C(=O)c1c(N)[nH]c(C(=O)c2ccccc2)c1-c1ccccc1Br	0	0	0	0	0	0
COc1ccc(-c2cc(C(=O)N(C)Cc3cccc(OC)c3OC)c3ccccc3n2)cc1OC	0	0	0	0	0	0
CC(C)c1ccc(CNCCCSc2ncccn2)cc1	0	0	0	0	0	0
CCOC(=O)c1cn(CC)c2cc(N3CCN(C)CC3)c(F)cc2c1=O	0	0	0	0	0	0
CCOC(=O)Cn1c(=O)oc2cc(S(=O)(=O)Nc3ccc(F)cc3)ccc21	0	0	0	28.1	0	0
CC[C@]12c3[nH]c4ccccc4c3CCN1C(=O)C(CC(=O)NCC13CC4CC(CC(C4)C1)C3)C[C@@H]2C(=O)N1CCN(C(=O)c2ccco2)CC1 (stereo partly specified)	0	0	33	0	0	0
Cc1nc2sccn2c(=O)c1S(=O)(=O)Nc1ccc(N2CCN(S(C)(=O)=O)CC2)cc1	0	33.6	0	0	0	0
O=C(N/N=C/c1cn(-c2cccs2)nc1-c1ccccc1)c1ccccc1O	0	28	0	0	0	0
O=c1cccc(-c2ccccc2)[nH]1	30	0	0	0	0	0
Cc1cc(N2Cc3ccccc3C2)ccc1C=O	0	38	0	0	0	0
CCC(C(=O)Nc1ccc(C(=O)Nc2ccccc2C(=O)O)cc1)c1ccccc1 (stereo unspecified)	0	0	0	0	0	17.3
O=C(Nc1ccc(F)c(Cl)c1)c1cc(-c2ccco2)on1	0	0	0	0	0	0
Cc1ccc2c(c1)N(S(=O)(=O)c1ccc(F)cc1)C(C(C)(C)C)CO2 (stereo unspecified)	0	0	0	0	0	0
CCCC(O)(CCN1CCOCC1)c1ccc(Cl)cc1 (stereo unspecified)	0	0	0	0	0	0
CNC(=O)c1nnsc1S(=O)c1ccc(Cl)cc1 (stereo unspecified)	0	0	28.3	0	0	0
CCCCOC(=O)CSc1nc(N)c(C#N)c(-c2ccc(OCC)cc2)c1C#N	0	0	0	0	0	0
Nc1nnc(SCC(=O)NC2CCCCCC2)s1	0	0	0	0	0	24
CN(C)c1ccc(NC(=O)C[n+]2ccccc2)cc1	0	0	0	0	0	0
O=[N+]([O-])/C=C/c1cn(Cc2ccc(Cl)cc2)c2ccccc12	0	33.1	0	0	0	0
CCN1C(=O)[C@@H]2Cc3c([nH]c4ccccc34)C(c3ccc(OC)cc3)N2C1=S (stereo partly specified)	0	28.8	33.9	0	0	0
SMILES	CHRM5 PAM	CHRM5 antagonist	CHRM4 antagonist	CHRM5 agonist	M4 ag	CHRM4 PAM
O=C(Nc1ccc(N2CCN(c3ncccc3C(F)(F)F)CC2)nc1)c1cccs1	0	0	27	0	0	0
CCC(C(=O)Nc1ccon1)c1ccccc1 (stereo unspecified)	0	0	0	0	0	0
COc1cccc(CN(C)C(=O)c2ccc(OCC(=O)Nc3cccc(C(F)(F)F)c3)c(OC)c2)c1	0	29	0	0	0	0
Cc1cccc(N2CCN(CC(=O)Nc3ccc(S(=O)(=O)N4CCOCC4)cc3)CC2)c1C	0	34	0	0	0	0
CCC(C)n1c(=O)c(C(=O)Nc2ccccc2S(N)(=O)=O)c(O)c2ccccc21 (stereo unspecified)	27	0	0	0	0	0
COc1cc(NC(=O)CSc2nc3[nH]ncc3c(=O)n2-c2ccccc2)cc(OC)c1OC	0	0	0	0	0	0
O=C(COC(=O)c1ccco1)Nc1cccc(S(=O)(=O)N2CCOCC2)c1	0	0	0	0	0	0
CCOC(=O)N1CCC(N2CCN(CCC(C)C)C(CCO)C2)CC1 (stereo unspecified)	0	0	62.8	0	0	0
O=C(NCc1cccs1)c1ccc(N2CCCC2=O)cc1	22	0	0	0	0	0
Cc1cccc(C)c1-n1nnnc1C(c1cccs1)N1CCN(C/C=C/c2ccccc2)CC1 (stereo unspecified)	0	29	0	0	0	0
COc1ccc(-c2noc(C(C)NC(=O)c3ccco3)n2)cc1OC (stereo unspecified)	0	0	0	0	0	0
COc1ccc(-c2c(C)oc3c(CN4CCOCC4)c(O)ccc3c2=O)cc1	0	0	0	0	0	0
CCCN1C(=O)/C(=C/c2ccc(N3CCCC3)c(C)c2)NC1=S	0	62.2	53.5	69.4	77.0	0
Cc1cccc(N(CC(=O)N2CCCCCC2)S(C)(=O)=O)c1	0	0	0	0	0	0
COc1ccc(NC(=O)Nc2cccc(OC)c2)cc1	0	0	0	0	0	0
NCCCC[C@H]1CN=C(N)N1CCC12CC3CC(CC(C3)C1)C2	0	0	53.5	0	0	0
CCOc1ccc(/C=C/C2=Cc3c(sc(NC(=O)CSc4n[nH]c(N)n4)c3C#N)C(C)(C)C2)cc1	0	0	47.3	0	0	0
COc1ccc(C(=O)N2CCCC(Nc3ccc(C)c(C)c3)C2)cc1 (stereo unspecified)	0	0	0	0	0	0
COc1cccc(/C=C/C(=O)Nc2ccc3c(c2)OCCO3)c1OC	0	0	0	0	0	0
CCN(CC)C(=O)C(=O)c1cccn1-c1c(Cl)cccc1C#N	0	0	0	0	0	0
Cc1cc(C)n(S(=O)(=O)c2ccc(F)cc2)n1	0	0	0	0	0	0
Cc1cc(C(=O)N2CCN(c3ccc([N+](=O)[O-])cc3)CC2)c(C)o1	0	0	0	0	0	0
Cc1ccc(-c2nc3sc4c(c3c(=O)n2N)CC(C)(C)OC4)cc1	0	0	0	0	0	0
Cc1nc(N)sc1C(=O)N/N=C/c1cccnc1	19	0	0	0	0	0
O=C(CCl)N(c1ccccc1)c1c[nH]c2ccccc12	0	0	0	0	0	0
OC(CC#CCN1CCCC1)(c1ccccc1)c1ccccc1	0	58	88	0	0	0
